Laboratory results from ChEMBL document CHEMBL1127511, “Synthesis and antitumor activity of a series of [2-substituted-4,5-bis(aminomethyl)-1,3-dioxolane]platinum(II) complexes” (J Med Chem, 1994).
Where “and” joins values, the source holds several entries; their conditions need not be identical. Identical values can stand only once.

Legend:
[1] = system: KATO III stomach cancer cell line; assay: Cytotoxicity activity against human stomach adenocarcinoma cell lines KATO-III by using MTT assay; type: functional, cell-based
Outline: (§1)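 Human stomach cancer lines in RPMI-1640 with 10% heat-inactivated FCS and penicillin/streptomycin, 37 °C, 5% CO2, seeded to stay in exponential growth. Compound added as 0.1–100.0 μg/mL solutions (stock, diluted 1:10 in well), triplicate, 4 days. MTT for 4 h, formazan dissolved in DMSO or acidified 2-propanol, read at 540 nm. IC50 from OD relative to control by probit analysis, ≥3 experiments.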

MKN-45 = assay: Cytotoxicity activity against human stomach adenocarcinoma cell lines MKN-45by using MTT assay; type: functional, cell-based; outline: as §1
NCI-N87 = assay: In vitro cytotoxicity activity against human stomach cancer cell lines NCI-N87; type: functional, cell-based; outline: as §1
PC-9 = assay: Cytotoxicity activity against human non-small cell lung adenocarcinoma cell lines PC-9 by using MTT assay; type: functional, cell-based
PC-14 = assay: Cytotoxicity activity against human non-small cell lung adenocarcinoma cell lines PC-14 by using MTT assay; type: functional, cell-based
SNU1 = assay: In vitro cytotoxicity activity against human stomach cancer cell lines SNU-1; type: functional, cell-based; outline: as §1
SNU-16 = assay: In vitro cytotoxicity activity against human stomach cancer cell lines SNU-16; type: functional, cell-based; outline: as §1
SNU-5 = assay: In vitro cytotoxicity activity against human stomach cancer cell lines SNU-5; type: functional, cell-based; outline: as §1
L1210 [2] = assay: Antitumor activity against Cisplatin-Resistant L1210 Leukemia cells in mice at their respective dose at 100 mg/kg, ip, days; type: functional, organism-based; parameters: dose 100 mg/kg; settings: Mus musculus
Outline: (§2)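 BDF1 male mice inoculated ip on day 0 with 1 × 10^6 viable (trypan blue-excluding) L1210 cells, or cisplatin-resistant L1210 cells, maintained by serial ip passage in DBA/2 mice. The resistant line came from continuous exposure to rising cisplatin and was passaged in DBA/2 mice given cisplatin 5 mg/kg ip on days 1 and 5. Drug ip on days 1, 5, 9; seven mice per dose; end day 50; %T/C from mean survival time.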

L1210 [3] = assay: Antitumor activity against Cisplatin-Resistant L1210 Leukemia cells in mice at their respective dose at 25 mg/kg, ip, days; type: functional, organism-based; parameters: dose 25 mg/kg; settings: Mus musculus; outline: as §2
L1210 [4] = assay: Antitumor activity against Cisplatin-Resistant L1210 Leukemia cells in mice at their respective dose at 50 mg/kg, ip, days; type: functional, organism-based; parameters: dose 50 mg/kg; settings: Mus musculus; outline: as §2
Mus musculus [5] = assay: The serum levels of blood urea nitrogen in mice after a single intraperitoneal at dose 150 mg/kg on day1; type: functional, organism-based; parameters: dose 150 mg/kg
Outline: (§3)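 Male ICR mice, single ip dose on day 0 in 0.5% carboxymethylcellulose sodium in water, six per group. Blood drawn from the posterior vena cava under anesthesia on days 1, 4, 8. Serum obtained by centrifugation (1500g, 10 min) and run on a biochemistry analyzer. Values are mean ± SE.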

Mus musculus [6] = assay: The serum levels of blood urea nitrogen in mice after a single intraperitoneal at dose 150 mg/kg on day 4; type: functional, organism-based; parameters: dose 150 mg/kg; outline: as §3
Mus musculus [7] = assay: The serum levels of blood urea nitrogen in mice after a single intraperitoneal at dose 150 mg/kg on day 8; type: functional, organism-based; parameters: dose 150 mg/kg; outline: as §3
L1210 [8] = assay: Antitumor activity against L1210 Leukemia cells in mice at 25 mg/kg; type: functional, organism-based; parameters: dose 25 mg/kg; settings: Mus musculus; outline: as §2
L1210 [9] = assay: Antitumor activity against L1210 Leukemia cells in mice at 50 mg/kg; type: functional, organism-based; parameters: dose 50 mg/kg; settings: Mus musculus; outline: as §2
L1210 [10] = assay: Antitumor activity against L1210 Leukemia cells in mice at 6.25 mg/kg; type: functional, organism-based; parameters: dose 6.25 mg/kg; settings: Mus musculus; outline: as §2
L1210 [11] = assay: Antitumor activity against L1210 (murine leukemia) cells in mice at 100 mg/kg i.p.; type: functional, organism-based; parameters: dose 100 mg/kg; settings: Mus musculus; outline: as §2
L1210 [12] = assay: Antitumor activity against L1210 Leukemia cells in mice at 12.5 mg/kg; type: functional, organism-based; parameters: dose 12.5 mg/kg; settings: Mus musculus; outline: as §2
Mus musculus [13] = assay: The serum levels of creatinine in mice after a single intraperitoneal at dose 150 mg/kg on day1; type: functional, organism-based; parameters: dose 150 mg/kg; outline: as §3
Mus musculus [14] = assay: The serum levels of creatinine in mice after a single intraperitoneal at dose 150 mg/kg on day 4; type: functional, organism-based; parameters: dose 150 mg/kg; outline: as §3
Mus musculus [15] = assay: The serum levels of creatinine in mice after a single intraperitoneal at dose 150 mg/kg on day 8; type: functional, organism-based; parameters: dose 150 mg/kg; outline: as §3
Mus musculus [16] = organism: Mus musculus; assay: Number of cures/number of animals tested; out of 7 mouse; type: functional, organism-based
Outline: (§4)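 L1210-bearing BDF1 mice (1 × 10^6 cells ip, day 0), seven per dose group, treated ip on days 1, 5 and 9. Toxic deaths counted per group. Cures are animals without gross evidence of tumor on day 50, when experiments ended.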

[17] = Number of deaths/number of animals tested; out of 7 mouse; type: functional; outline: as §4
Mus musculus [18] = organism: Mus musculus; assay: Number of toxic deaths/number of animals tested; type: functional, organism-based; outline: as §4
L1210 [19] = assay: Antitumor activity against Cisplatin-Resistant L1210 Leukemia cells in mice at their respective dose at 1.5 mg/kg, ip, days; type: functional, organism-based; parameters: dose 1.5 mg/kg; settings: Mus musculus; outline: as §2
L1210 [20] = assay: Antitumor activity against Cisplatin-Resistant L1210 Leukemia cells in mice at their respective dose at 3.1 mg/kg, ip, days; type: functional, organism-based; parameters: dose 3.1 mg/kg; settings: Mus musculus; outline: as §2
Mus musculus [21] = assay: The serum levels of blood urea nitrogen in mice after a single intraperitoneal at dose 6.0 mg/kg on day1; type: functional, organism-based; parameters: dose 6 mg/kg; outline: as §3
Mus musculus [22] = assay: The serum levels of blood urea nitrogen in mice after a single intraperitoneal at dose 6.0 mg/kg on day 4; type: functional, organism-based; parameters: dose 6 mg/kg; outline: as §3
Mus musculus [23] = assay: The serum levels of blood urea nitrogen in mice after a single intraperitoneal at dose 6.0 mg/kg on day 8; type: functional, organism-based; parameters: dose 6 mg/kg; outline: as §3
Mus musculus [24] = assay: Antitumor activity against L1210 Leukemia cells in mice at their respective dose at 3.1 mg/kg, ip, days; type: functional, organism-based; parameters: dose 3.1 mg/kg; settings: Leukemia cell; outline: as §2
Mus musculus [25] = assay: Antitumor activity against L1210 Leukemia cells in mice at their respective dose at 1.5 mg/kg, ip, days; type: functional, organism-based; parameters: dose 1.5 mg/kg; settings: Leukemia cell; outline: as §2
Mus musculus [26] = assay: The serum levels of creatinine in mice after a single intraperitoneal at dose 6.0 mg/kg on day1; type: functional, organism-based; parameters: dose 6 mg/kg; outline: as §3
Mus musculus [27] = assay: The serum levels of creatinine in mice after a single intraperitoneal at dose 6.0 mg/kg on day 4; type: functional, organism-based; parameters: dose 6 mg/kg; outline: as §3
Mus musculus [28] = assay: The serum levels of creatinine in mice after a single intraperitoneal at dose 6.0 mg/kg on day 8; type: functional, organism-based; parameters: dose 6 mg/kg; outline: as §3

Sequence: CARBOPLATIN [listing 1 of 2 here]
- IC50 [1]: 10.5 µg/mL
- IC50 (MKN-45): 6.4 µg/mL
- IC50 (NCI-N87): 153.38 µg/mL
- IC50 (PC-9): 19 µg/mL
- IC50 (PC-14): 5.8 µg/mL
- IC50 (SNU1): 37.78 µg/mL
- IC50 (SNU-16): 34.02 µg/mL
- IC50 (SNU-5): 10.75 µg/mL

Sequence: CISPLATIN [listing 1 of 2 here]
- IC50 [1]: 0.83 µg/mL
- IC50 (MKN-45): 0.51 µg/mL
- IC50 (NCI-N87): 13.73 µg/mL
- IC50 (PC-9): 1.03 µg/mL
- IC50 (PC-14): 0.77 µg/mL
- IC50 (SNU1): 2.9 µg/mL
- IC50 (SNU-16): 2.83 µg/mL
- IC50 (SNU-5): 1.29 µg/mL

Sequence: CARBOPLATIN [listing 2 of 2 here]
- T/C (L1210 [2]): 81%
- T/C (L1210 [3]): 98%
- T/C (L1210 [4]): 132%
- BUN (Mus musculus [5]): 24.4 mg 100ml-1
- BUN (Mus musculus [6]): 21.1 mg 100ml-1
- BUN (Mus musculus [7]): 28.6 mg 100ml-1
- T/C (L1210 [8]): 148%
- T/C (L1210 [9]): 196%
- T/C (L1210 [10]): 107%
- T/C (L1210 [11]): 197%
- T/C (L1210 [12]): 125%
- Creatinine (Mus musculus [13]): 0.25 mg 100ml-1
- Creatinine (Mus musculus [14]): 0.19 mg 100ml-1
- Creatinine (Mus musculus [15]): 0.31 mg 100ml-1
- Ratio (Mus musculus [16]): 1 and 2
- Ratio [17]: 2
- Ratio (Mus musculus [18]): 1

Sequence: CISPLATIN [listing 2 of 2 here]
- T/C (L1210 [19]): 86%
- T/C (L1210 [20]): 109%
- BUN (Mus musculus [21]): 24.8 mg 100ml-1
- BUN (Mus musculus [22]): 43.1 mg 100ml-1
- BUN (Mus musculus [23]): 32.5 mg 100ml-1
- T/C (Mus musculus [24]): 167%
- T/C (L1210 [10]): 82%
- T/C (Mus musculus [25]): 142%
- Creatinine (Mus musculus [26]): 0.26 mg 100ml-1
- Creatinine (Mus musculus [27]): 0.28 mg 100ml-1
- Creatinine (Mus musculus [28]): 0.4 mg 100ml-1
- Ratio (Mus musculus [18]): 5 and 2
